Molecules are shown by their SMILES. Converted amounts (≈) assume the structure as drawn. The source made the active and inactive calls.

A short description of series [1]: Selectivity ratio, ratio of IC50 for displacement of fluorescent tracer 4-(4-(1-(4-(1-(6-(3-carboxylato-4-(3-iminio-3H-xanthen-9-yl)benzamido)hexyl)-4,5-dihydro-1H-pyrrol-3-yl)butyl)piperidin-1-ium-4-yl)phenyl)-7-(4-(trifluoromethyl)phenyl)-2-naphthoate from mouse P2Y14R stably expressed in human HEK293 cells to IC50 for displacement of fluorescent tracer 4-(4-(1-(4-(1-(6-(3-carboxylato-4-(3-iminio-3H-xanthen-9-yl)benzamido)hexyl)-4,5-dihydro-1H-pyrrol-3-yl)butyl)piperidin-1-ium-4-yl)phenyl)-7-(4-(trifluoromethyl)phenyl)-2-naphthoate from human P2Y14R stably expressed in CHO cells. In kind it is cell-based.

For series [2], the target named is T1, Muscarinic acetylcholine receptor M5 (Homo sapiens, UniProt P08912).
T1 sequence (P08912 whole entry): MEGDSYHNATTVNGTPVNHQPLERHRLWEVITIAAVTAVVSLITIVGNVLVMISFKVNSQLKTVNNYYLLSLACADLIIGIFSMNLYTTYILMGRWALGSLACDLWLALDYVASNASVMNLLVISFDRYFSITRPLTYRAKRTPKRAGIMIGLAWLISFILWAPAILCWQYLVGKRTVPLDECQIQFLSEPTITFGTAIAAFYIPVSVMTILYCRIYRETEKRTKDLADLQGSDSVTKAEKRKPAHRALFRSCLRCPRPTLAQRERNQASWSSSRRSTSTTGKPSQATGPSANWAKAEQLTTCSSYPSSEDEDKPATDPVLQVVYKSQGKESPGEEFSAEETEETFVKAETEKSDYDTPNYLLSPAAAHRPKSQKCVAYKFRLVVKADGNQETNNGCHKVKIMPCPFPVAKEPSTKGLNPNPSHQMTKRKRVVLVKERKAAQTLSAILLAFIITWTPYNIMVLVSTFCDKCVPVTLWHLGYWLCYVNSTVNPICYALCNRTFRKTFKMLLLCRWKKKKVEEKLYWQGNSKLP
Nature of the series: Displacement of […] from human muscarinic M5 receptor assessed as inhibition constant by radioligand displacement assay.

A short description of series [3]: Stability in rat plasma assessed as parent compound remaining at 1 uM and measured at 120 mins by LC-MS/MS analysis. In kind it is ADME, cell-free. The settings on record: 2 h. In outline:
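Plasma from human, rat and mouse; percent parent remaining at 120 min.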

Series [4] is described as follows: Solubility of compound in pH 4.0 incubated for 20 hrs by pION method. The settings on record: buffer, pH 4, 20 h. In kind it is physicochemical. In outline:
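pION method: 5 mM DMSO stocks diluted 1:100 into pION buffer at pH 4.0 or 7.4, incubated 20 h. Undissolved material removed by centrifugation at 14,000 rpm for 20 min, then supernatant mixed 1:1 with n-propanol. […] Mean ± SD reported.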

Series [5] deals with Mus musculus. Nature of the series: Antiallodynic activity in CCI surgery neuropathic pain Hsd:ICR mouse model assessed as reversal of mechano-allodynia by measuring paw withdrawal threshold at 10 micromol/kg,ip and measured at 0.5 hrs by von frey test. The settings on record: dose 10.0 µmol/kg. Type of series: functional, organism-based. The procedure, abridged: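 CCI neuropathic pain in adult male Hsd:ICR (CD-1) mice (20–30 g). Single i.p. injection on day 7 after sciatic nerve constriction, at peak pain. Vehicle 10% (Kolliphor HS 15:DMSO 5:95) in saline, 0.2 mL. Paw withdrawal threshold by von Frey filaments on ipsilateral and contralateral hindpaws. Mean ± SD; two-way ANOVA with Dunnett's test versus day 0 and day 7.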

The test system of series [6] is Mus musculus. Description: Anti-asthmatic activity against OVA/Aspergillus-sensitized protease-mediated C57BL/6J mouse model allergic asthma assessed as reduction in airway eosinophilia in BAL fluid at 10 mg/kg,ip followed by 0.5 hrs OVA challenge and measured after 48 hrs. In kind it is functional, organism-based. The settings on record: time 48.5 hrs.
The subject of series [7] is Mus musculus. Nature of the series: Anti-asthmatic activity against OVA/Aspergillus-sensitized protease-mediated C57BL/6J mouse model allergic asthma assessed as reduction in lymphocytes in BAL fluid at 10 mg/kg,ip followed by 0.5 hrs OVA challenge and measured after 48 hrs. In kind it is functional, organism-based. Particulars: time 48.5 hrs.

For the compound `O=C(O)c1cc(-c2ccc([C@]3(O)[C@@H]4CNC[C@H]3C4)cc2)c2ccc(-c3ccc(C(F)(F)F)cc3)cc2c1`, the Ratio IC50 in series [1] turned out to be 0.811. Besides, the Ki in series [2] amounted to 6 µM. Also, the Stability in series [3] turned out to be 81.3%. In series [4], this compound returned a solubility of 7.1 µg/mL (≈ 14.1 µM). The outcome in the series on Mus musculus [5] and in the series with Mus musculus [6] was Active. Also, in the series with Mus musculus [7], the outcome was inactive.

Values taken from ChEMBL document CHEMBL5331128, “Alicyclic Ring Size Variation of 4-Phenyl-2-naphthoic Acid Derivatives as P2Y14 Receptor Antagonists” (J Med Chem, 2023).
